Results taken from ChEMBL document CHEMBL3259640 (J Med Chem, 2014).
Active and inactive are the calls of the source. The calls are words filed in the database; no cut-off is given here.

Tests used:
HeLa [1] = experiment: Induction of apoptosis in human HeLa cells assessed as increase in cleaved caspase-3 level at 1 uM after 24 to 48 hrs by western blot analysis; type: functional, cell-based
Method in brief: (§1)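 HeLa cells given 1.0 μM compound, DMSO, or paclitaxel 100 nM for 24 and 48 h. Lysates made in SDS sample buffer, run on SDS-PAGE and transferred to PVDF. Blots probed for cleaved caspase-3, cleaved PARP, Bcl-2, Mcl-1 and XIAP, with actin as loading control, and detected by HRP-linked ECL.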

[2] = molecular target: Fibroblast growth factor receptor 1 (Homo sapiens, UniProt P11362); experiment: Inhibition of FGFR1 (unknown origin) assessed as [33P] incorporation in substrate by TopCount microplate scintillation counting analysis
MDA-MB-231 = experiment: Antitumor activity against human MDA-MB-231 cells xenografted in BALB/c nu/nu mouse assessed as tumor volume at 150 mg/kg, po bid for 28 days administered via gavage relative to control; type: functional
Method in brief: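 Female BALB/c nu/nu mice, 5–8 weeks old, implanted subcutaneously in the right flank with 1 × 10⁷ MDA-MB-231 cells in matrigel. Dosing began at about 100 mm³ mean tumour volume; 5 mice/group. Arms: vehicle (5% DMSO, 10% Cremophor in water) IV once daily, 20 mg/kg IV once daily, or 150 mg/kg PO twice daily, for 28 days. Caliper volumes and body weight every 2 days; T/C on day 28.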

[3] = molecular target: T1, Kinetochore protein NDC80 homolog (Homo sapiens) (UniProt O14777); experiment: Inhibition of Hec1/Nek2 interaction in human MDA-MB-468 cells assessed as induction of Nek2 degradation at 100 nM by western blot analysis in presence of 500 nM proteasome inhibition MG132; type: cell-based
T1 sequence (whole entry): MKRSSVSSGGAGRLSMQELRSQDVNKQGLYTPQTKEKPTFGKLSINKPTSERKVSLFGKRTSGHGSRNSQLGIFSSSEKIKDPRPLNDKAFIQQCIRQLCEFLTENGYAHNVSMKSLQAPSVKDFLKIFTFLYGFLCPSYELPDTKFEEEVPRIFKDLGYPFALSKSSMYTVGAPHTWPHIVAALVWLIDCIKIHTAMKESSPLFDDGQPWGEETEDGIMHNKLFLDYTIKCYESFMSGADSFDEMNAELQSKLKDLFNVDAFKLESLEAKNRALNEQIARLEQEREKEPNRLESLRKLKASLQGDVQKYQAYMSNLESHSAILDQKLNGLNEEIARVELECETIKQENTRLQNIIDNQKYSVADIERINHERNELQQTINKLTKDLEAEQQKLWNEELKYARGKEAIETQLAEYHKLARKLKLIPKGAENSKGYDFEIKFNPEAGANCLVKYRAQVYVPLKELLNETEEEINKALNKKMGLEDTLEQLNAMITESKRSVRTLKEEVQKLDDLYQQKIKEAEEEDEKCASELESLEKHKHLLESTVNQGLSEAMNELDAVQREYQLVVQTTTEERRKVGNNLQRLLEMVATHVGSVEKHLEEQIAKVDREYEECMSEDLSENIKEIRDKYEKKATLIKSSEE
Method in brief: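 MDA-MB-468 cells treated with compound at 100 nM, with or without MG132 at 500 nM. Lysates made in SDS sample buffer, run on SDS-PAGE and blotted to PVDF. Primary antibodies applied in 3% BSA-TBST, with HRP secondaries and enhanced chemiluminescence detection for Hec1 and Nek2.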

[4] = Growth inhibition of human HuH7 cells; type: functional; conditions: Huh-7
[5] = molecular target: T1, Kinetochore protein NDC80 homolog (Homo sapiens); experiment: Inhibition of Hec1/Nek2 interaction in human K562 cells assessed as reduction in coimmunoprecipitated Hec1 level at 100 nM after 16 hrs by co-immunoprecipitation assay; type: cell-based
[6] = molecular target: Epidermal growth factor receptor (Homo sapiens, UniProt P00533, T790M); experiment: Inhibition of EGFR T790M mutant (unknown origin) assessed as [33P] incorporation in substrate by TopCount microplate scintillation counting analysis; type: protein assay
[7] = molecular target: Serine/threonine-protein kinase mTOR (Homo sapiens, UniProt P42345); experiment: Inhibition of mTOR (unknown origin) assessed as [33P] incorporation in substrate by TopCount microplate scintillation counting analysis
MDA-MB-468 [8] = experiment: Induction of mitotic abnormalities in human MDA-MB-468 cells assessed as proportion of cells displaying chromosomal misalignment at 100 nM after 48 hrs by immunofluorescent staining based microscopy (reference value: 21.4%); type: functional
[9] = molecular target: Hepatocyte growth factor receptor (Homo sapiens, UniProt P08581); experiment: Inhibition of MET (unknown origin) assessed as [33P] incorporation in substrate by TopCount microplate scintillation counting analysis
[10] = Growth inhibition of human HAoSMC cells; type: cell-based
HeLa [11] = experiment: Induction of apoptosis in human HeLa cells assessed as reduction in Bcl-2 protein expression at 1 uM after 24 to 48 hrs by western blot analysis; type: functional, cell-based; method in brief: as §1
[12] = molecular target: RAF proto-oncogene serine/threonine-protein kinase (Homo sapiens, UniProt P04049); experiment: Inhibition of C-Raf (unknown origin) assessed as [33P] incorporation in substrate by TopCount microplate scintillation counting analysis
[13] = molecular target: T1, Kinetochore protein NDC80 homolog (Homo sapiens); experiment: Inhibition of Hec1/Nek2 interaction in human K562 cells assessed as reduction in coimmunoprecipitated Hec1 level at 100 nM after 16 hrs by co-immunoprecipitation assay in presence of 500 nM proteasome inhibitor MG132; type: cell-based
MDA-MB-468 [14] = experiment: Induction of mitotic abnormalities in human MDA-MB-468 cells assessed as proportion of cells displaying multipolar spindles at 100 nM after 48 hrs by immunofluorescent staining based microscopy (reference value: […]); type: functional
[15] = molecular target: Voltage-gated inwardly rectifying potassium channel KCNH2 (Homo sapiens, UniProt Q12809); experiment: Displacement of [3H]astemizole from human ERG after 60 mins by competitive binding assay
HeLa [16] = experiment: Induction of apoptosis in human HeLa cells assessed as reduction in XIAP protein expression at 1 uM after 24 to 48 hrs by western blot analysis; type: functional, cell-based; method in brief: as §1
HeLa [17] = experiment: Growth inhibition of human HeLa cells; type: functional
[18] = molecular target: Serine/threonine-protein kinase B-raf (Homo sapiens, UniProt P15056); experiment: Inhibition of B-Raf (unknown origin) assessed as [33P] incorporation in substrate by TopCount microplate scintillation counting analysis
[19] = Clearance in Sprague-Dawley rat at 2 mg/kg, iv compound formulated with 5% DMSO, 10% cremophor and 85% water by LC-MS/MS analysis; type: ADME, organism-based; set-up: dose 2 mg/kg, route intravenous; conditions: in vivo
MDA-MB-468 [20] = experiment: Induction of mitotic abnormalities in human MDA-MB-468 cells assessed as increase in proportion of cells displaying multipolar spindles after 48 hrs by immunofluorescent staining based microscopy; type: functional, cell-based
[21] = Growth inhibition of HUVEC; type: cell-based; conditions: human
T47D = experiment: Growth inhibition of human T47D cells; type: functional
HeLa [22] = experiment: Antiproliferative activity against human HeLa cells assessed as cell viability after 96 hrs by CellTiter96 assay; type: functional, cell-based
HeLa [23] = experiment: Induction of apoptosis in human HeLa cells assessed as reduction in Mcl-1 protein expression at 1 uM after 24 to 48 hrs by western blot analysis; type: functional, cell-based; method in brief: as §1

Chain of RAF proto-oncogene serine/threonine-protein kinase (P04049 whole entry): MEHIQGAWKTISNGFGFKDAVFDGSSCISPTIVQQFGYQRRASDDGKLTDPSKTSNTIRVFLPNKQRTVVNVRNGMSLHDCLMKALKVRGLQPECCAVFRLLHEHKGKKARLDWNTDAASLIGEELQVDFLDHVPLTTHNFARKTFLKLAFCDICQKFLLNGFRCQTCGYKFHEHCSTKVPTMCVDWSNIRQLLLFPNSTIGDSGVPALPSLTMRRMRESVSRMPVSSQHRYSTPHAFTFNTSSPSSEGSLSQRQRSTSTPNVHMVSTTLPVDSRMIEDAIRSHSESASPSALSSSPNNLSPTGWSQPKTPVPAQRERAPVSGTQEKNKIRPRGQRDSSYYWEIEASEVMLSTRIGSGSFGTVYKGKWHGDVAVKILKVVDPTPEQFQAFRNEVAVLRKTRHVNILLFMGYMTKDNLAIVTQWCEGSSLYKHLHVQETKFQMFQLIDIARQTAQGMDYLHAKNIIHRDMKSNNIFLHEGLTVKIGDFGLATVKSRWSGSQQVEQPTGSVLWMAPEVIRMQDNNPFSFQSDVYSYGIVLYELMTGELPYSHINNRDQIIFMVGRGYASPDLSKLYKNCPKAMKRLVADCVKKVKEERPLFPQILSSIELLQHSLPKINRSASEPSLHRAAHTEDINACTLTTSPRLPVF
Chain of Epidermal growth factor receptor (P00533 25-1210 T790M limits assumed): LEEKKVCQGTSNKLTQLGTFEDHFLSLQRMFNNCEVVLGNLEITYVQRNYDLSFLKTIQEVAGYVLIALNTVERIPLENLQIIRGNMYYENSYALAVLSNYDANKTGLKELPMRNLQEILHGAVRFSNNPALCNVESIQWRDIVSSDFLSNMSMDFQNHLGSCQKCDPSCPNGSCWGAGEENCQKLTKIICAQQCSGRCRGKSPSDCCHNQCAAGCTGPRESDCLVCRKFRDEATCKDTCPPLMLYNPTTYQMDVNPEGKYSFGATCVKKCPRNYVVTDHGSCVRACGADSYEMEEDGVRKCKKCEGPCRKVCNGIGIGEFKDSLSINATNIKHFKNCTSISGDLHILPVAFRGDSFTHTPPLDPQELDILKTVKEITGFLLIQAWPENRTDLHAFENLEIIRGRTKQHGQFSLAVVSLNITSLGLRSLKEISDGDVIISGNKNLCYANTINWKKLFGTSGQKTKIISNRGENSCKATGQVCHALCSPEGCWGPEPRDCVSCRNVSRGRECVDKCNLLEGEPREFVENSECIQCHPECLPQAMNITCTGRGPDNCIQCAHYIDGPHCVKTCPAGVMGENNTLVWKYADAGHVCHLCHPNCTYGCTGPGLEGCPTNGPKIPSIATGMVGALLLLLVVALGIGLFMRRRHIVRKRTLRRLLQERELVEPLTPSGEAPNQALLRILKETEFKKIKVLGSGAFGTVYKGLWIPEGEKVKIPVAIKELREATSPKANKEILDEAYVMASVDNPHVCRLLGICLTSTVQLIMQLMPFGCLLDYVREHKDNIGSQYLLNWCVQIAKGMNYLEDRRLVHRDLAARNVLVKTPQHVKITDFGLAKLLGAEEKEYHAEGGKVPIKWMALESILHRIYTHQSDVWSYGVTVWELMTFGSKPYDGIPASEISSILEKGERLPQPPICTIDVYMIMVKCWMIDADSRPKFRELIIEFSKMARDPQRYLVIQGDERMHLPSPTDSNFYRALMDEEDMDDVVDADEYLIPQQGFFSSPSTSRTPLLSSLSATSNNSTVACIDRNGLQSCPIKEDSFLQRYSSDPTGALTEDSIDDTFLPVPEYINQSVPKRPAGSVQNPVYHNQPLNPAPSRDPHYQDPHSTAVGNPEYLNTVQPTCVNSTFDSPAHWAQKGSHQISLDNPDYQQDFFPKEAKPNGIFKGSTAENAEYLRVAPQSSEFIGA
Chain of Voltage-gated inwardly rectifying potassium channel KCNH2 (Q12809 whole entry): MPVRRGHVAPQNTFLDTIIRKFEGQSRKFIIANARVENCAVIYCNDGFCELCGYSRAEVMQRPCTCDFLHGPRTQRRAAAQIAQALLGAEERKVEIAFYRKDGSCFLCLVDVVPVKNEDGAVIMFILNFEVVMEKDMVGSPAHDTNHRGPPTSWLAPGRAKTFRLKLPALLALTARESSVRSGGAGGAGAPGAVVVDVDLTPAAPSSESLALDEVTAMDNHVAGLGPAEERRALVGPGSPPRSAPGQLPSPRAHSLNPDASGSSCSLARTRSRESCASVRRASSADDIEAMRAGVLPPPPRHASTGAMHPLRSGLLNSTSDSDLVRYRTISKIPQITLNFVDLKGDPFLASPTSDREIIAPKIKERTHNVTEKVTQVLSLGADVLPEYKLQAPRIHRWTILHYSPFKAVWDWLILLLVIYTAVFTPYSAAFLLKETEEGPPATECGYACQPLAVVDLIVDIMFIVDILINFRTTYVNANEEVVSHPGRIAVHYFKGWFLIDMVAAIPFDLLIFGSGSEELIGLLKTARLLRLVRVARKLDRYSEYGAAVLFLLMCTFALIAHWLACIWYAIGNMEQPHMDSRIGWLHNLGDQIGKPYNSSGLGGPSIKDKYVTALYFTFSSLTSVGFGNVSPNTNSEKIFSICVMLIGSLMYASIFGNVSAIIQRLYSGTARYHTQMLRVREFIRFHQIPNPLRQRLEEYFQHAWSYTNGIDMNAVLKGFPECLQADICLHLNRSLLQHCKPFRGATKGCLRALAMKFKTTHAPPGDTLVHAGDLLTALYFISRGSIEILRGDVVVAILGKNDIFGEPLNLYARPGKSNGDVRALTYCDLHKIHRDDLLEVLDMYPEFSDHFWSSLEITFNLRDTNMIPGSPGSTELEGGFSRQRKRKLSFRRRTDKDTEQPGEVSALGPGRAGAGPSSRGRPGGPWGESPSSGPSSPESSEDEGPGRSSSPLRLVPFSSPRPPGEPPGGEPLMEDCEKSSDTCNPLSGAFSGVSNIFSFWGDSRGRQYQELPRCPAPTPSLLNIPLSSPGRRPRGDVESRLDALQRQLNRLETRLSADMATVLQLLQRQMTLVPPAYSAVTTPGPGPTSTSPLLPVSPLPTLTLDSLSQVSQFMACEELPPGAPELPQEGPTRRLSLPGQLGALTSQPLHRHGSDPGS
Chain of Serine/threonine-protein kinase B-raf (P15056 whole entry): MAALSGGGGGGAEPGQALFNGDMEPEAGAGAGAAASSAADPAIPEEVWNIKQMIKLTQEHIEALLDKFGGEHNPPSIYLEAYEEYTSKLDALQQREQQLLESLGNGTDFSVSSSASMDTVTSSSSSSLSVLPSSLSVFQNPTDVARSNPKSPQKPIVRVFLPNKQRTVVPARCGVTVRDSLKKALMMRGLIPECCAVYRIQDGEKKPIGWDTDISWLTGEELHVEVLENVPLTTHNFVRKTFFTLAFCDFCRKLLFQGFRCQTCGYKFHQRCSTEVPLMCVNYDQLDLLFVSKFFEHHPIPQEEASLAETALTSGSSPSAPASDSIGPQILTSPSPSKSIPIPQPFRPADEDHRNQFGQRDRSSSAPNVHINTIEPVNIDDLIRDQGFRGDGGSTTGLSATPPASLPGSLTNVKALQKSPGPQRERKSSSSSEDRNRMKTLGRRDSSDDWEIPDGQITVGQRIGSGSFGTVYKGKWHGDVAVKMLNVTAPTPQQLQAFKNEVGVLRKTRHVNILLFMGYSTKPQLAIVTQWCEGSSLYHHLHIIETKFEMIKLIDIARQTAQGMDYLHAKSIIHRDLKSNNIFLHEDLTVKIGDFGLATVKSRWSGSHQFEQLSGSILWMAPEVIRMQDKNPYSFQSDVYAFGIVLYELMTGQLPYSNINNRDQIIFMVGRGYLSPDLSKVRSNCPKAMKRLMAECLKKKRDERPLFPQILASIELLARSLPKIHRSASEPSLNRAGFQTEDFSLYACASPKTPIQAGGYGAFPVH
Chain of Fibroblast growth factor receptor 1 (P11362 whole entry): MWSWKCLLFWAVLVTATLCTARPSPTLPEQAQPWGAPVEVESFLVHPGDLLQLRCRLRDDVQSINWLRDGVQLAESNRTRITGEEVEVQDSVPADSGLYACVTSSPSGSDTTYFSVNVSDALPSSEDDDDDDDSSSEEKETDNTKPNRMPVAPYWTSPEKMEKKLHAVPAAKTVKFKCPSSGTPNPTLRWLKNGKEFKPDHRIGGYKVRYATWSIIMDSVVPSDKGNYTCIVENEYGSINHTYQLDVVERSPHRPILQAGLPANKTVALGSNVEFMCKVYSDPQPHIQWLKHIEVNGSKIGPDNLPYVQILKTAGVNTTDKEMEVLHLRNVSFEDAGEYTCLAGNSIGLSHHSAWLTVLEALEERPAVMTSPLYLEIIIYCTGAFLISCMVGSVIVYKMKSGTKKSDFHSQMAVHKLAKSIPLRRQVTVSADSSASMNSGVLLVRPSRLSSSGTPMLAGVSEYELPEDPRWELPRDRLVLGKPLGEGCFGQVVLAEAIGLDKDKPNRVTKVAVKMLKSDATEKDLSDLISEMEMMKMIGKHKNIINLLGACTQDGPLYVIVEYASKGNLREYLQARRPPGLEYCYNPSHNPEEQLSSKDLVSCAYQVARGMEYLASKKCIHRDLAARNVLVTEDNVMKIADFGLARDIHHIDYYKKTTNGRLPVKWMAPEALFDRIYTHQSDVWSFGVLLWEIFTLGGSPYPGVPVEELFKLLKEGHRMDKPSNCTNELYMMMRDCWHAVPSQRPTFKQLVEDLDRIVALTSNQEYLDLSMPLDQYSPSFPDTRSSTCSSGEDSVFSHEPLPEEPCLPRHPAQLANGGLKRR

- IC50 [2]: > 10 µM
- Activity [3]: inactive
- inhibition [5]: Active
- IC50 [6]: > 10 µM
- IC50 [7]: > 10 µM
- IC50 [9]: > 10 µM
- IC50 [12]: > 10 µM
- inhibition [13]: Active
- GI50 (HeLa [17]): 0.0228 µM
- IC50 [18]: > 10 µM
- clearance [19]: 1.22 mL/min/kg
- GI50 (T47D): 0.377 µM
- IC50 (HeLa [22]): 0.0427 µM
Compound: COc1ccc(Oc2cc(C)c(-c3csc(NC(=O)c4ccnc(F)c4)n3)c(C)c2)cc1
- Activity (HeLa [1]): Active
- T/C (MDA-MB-231): 57%
- GI50 [4]: 0.0796 µM
- Activity (MDA-MB-468 [8]): 21.8%
- GI50 [10]: > 9 µM
- inhibition (HeLa [11]): Active
- Activity (MDA-MB-468 [14]): 29.1%
- IC50 [15]: > 10 µM
- inhibition (HeLa [16]): Active
- Activity (MDA-MB-468 [20]): Dose-dependent effect
- GI50 [21]: > 9 µM
- inhibition (HeLa [23]): Active
